Results published in ChEMBL document CHEMBL4811241, “Revisiting Pyrazolo[3,4-d]pyrimidine Nucleosides as Anti-Trypanosoma cruzi and Antileishmanial Agents” (J Med Chem, 2021).

Experiments:
[1] = system: UGT; assay: Metabolic stability of the compound in mouse liver microsomes S9 fraction assessed as UGT-mediated metabolism by measuring parent compound remaining at 5 uM measured after 30 mins in presence of UDPGA by UPLC-MS analysis; type: ADME, subcellular; conditions: read-out: Stabilty
Method in brief: (§1)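 Compound at 5 μM with 0.5 mg/mL male mouse or pooled human liver microsomes; reaction started with 2 mM UDPGA. Sampled at 0, 15, 30 and 60 min and quenched in cold acetonitrile with internal standard. Parent remaining measured by UPLC-MS/MS (MRM) as % of the 0 min value.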

[2] = target: T1, CYP450 (Homo sapiens, UniProt P04798+P05177+P05181+P08684+P10632+P10635+P11509+P11712+P13584+P20813+P20815+P20853+P24462+P24903+P33260+P33261+P51589+P78329+P98187+Q02928+Q08477+Q16678+Q16696+Q5TCH4+Q6VVX0+Q7Z449+Q8TAV3+Q96SQ9+Q9HB55); assay: Metabolic stability of the compound in human liver microsomes S9 fraction assessed as CYP450-mediated metabolism by measuring parent compound remaining at 5 uM measured after 30 mins in presence of NADPH by UPLC-MS analysis; type: ADME, subcellular; conditions: read-out: Stabilty
Method in brief: (§2)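 Compound at 5 μM with 0.5 mg/mL male mouse or pooled human liver microsomes in potassium phosphate buffer; reaction started with 1 mM NADPH. Samples taken at 0, 15, 30 and 60 min and quenched in cold acetonitrile with internal standard. Parent remaining quantified by UPLC-MS/MS in MRM mode and given as % of the 0 min value.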

[3] = Toxicity in Swiss webster mouse infected with Trypanosoma cruzi Y trypomastigotes assessed as animal survival at 2.5 to 25 mg/kg, po bid for 5 days treatment started at 6 days post-infection and measured at 34 days post-infection; type: organism-based; conditions: in vivo, dose 2.5-25 mg/kg, time 29 day
Method in brief: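 Male Swiss Webster mice (18−20 g, 4−5 weeks) were infected i.p. with 10⁴ Y-strain bloodstream trypomastigotes from a donor mouse. Only mice with detectable parasitemia were treated, in groups of six. Oral gavage was given on days 6–10 post-infection, b.i.d. or q.d. as listed, in 10% Tween 80 vehicle, freshly prepared. Infected vehicle controls were included. Mortality was checked daily to 34 dpi as cumulative percentage.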

[4] = system: CYP450; assay: Metabolic stability of the compound in mouse liver microsomes S9 fraction assessed as CYP450-mediated metabolism by measuring parent compound remaining at 5 uM measured after 30 mins in presence of NADPH by UPLC-MS analysis; type: ADME, subcellular; conditions: read-out: Stabilty; method in brief: as §2
[5] = system: Trypanosoma cruzi; assay: Antitrypanosomal activity against nifurtimox-sensitive Trypanosoma cruzi Tulahuen CL2 infected in Swiss mouse peritoneal macrophages assessed as inhibition of parasite growth measured after 7 days in presence of ABC transporter inhibitor, probenecid by spectrophotometric analysis; type: functional, organism-based; conditions: Tulahuen CL2, Peritoneal macrophage, 168 h
Method in brief: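 Macrophage-hosted 7-day assay read with CPRG at 540 nm, with compound given together with an ABC transporter inhibitor: cyclosporine A 2 μM, probenecid 700 μM or verapamil 8 μM. IC50 from % reduction versus infected controls.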

[6] = system: Trypanosoma cruzi; assay: Antitrypanosomal activity against intracellular amastigote form of Trypanosoma cruzi Y infected in Swiss Webster mouse cardiomyocytes assessed as inhibition of parasite growth incubated for 48 hrs by Giemsa staining based microscopic analysis; type: functional, organism-based; conditions: Cardiac muscle cell
Method in brief: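 Primary 2D mouse embryo cardiac cell cultures, infected for 24 h, then washed and exposed for 48 h at 37 °C to a serial dilution. Cells fixed and stained with Giemsa; infected cells and parasites per infected cell scored in 200 host cells. Activity expressed from the inhibition index; two independent experiments run in duplicate.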

[7] = Selectivity index, ratio of LC50 for cytotoxicity against Swiss Webster mouse 2D cardiomyocytes to IC50 for antitrypanosomal activity against intracellular amastigote form of Trypanosoma cruzi Y infected in Swiss Webster mouse cardiomyocytes; type: toxicity, cell-based; conditions: read-out: Ratio LC50/IC50
Method in brief: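 Ratio of cardiac-cell CC₅₀ to Y-strain amastigote IC₅₀. Cardiac cultures were infected after 24 h plating for 24 h with bloodstream trypomastigotes (10:1 parasite/host). After washing, cells were treated 48 h at 37 °C with a serial dilution. Cells were then Giemsa-stained, with infection and parasites per cell scored in 200 cells. Two independent experiments were run in duplicate.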

[8] = Cytotoxicity against Swiss mouse peritoneal macrophages assessed as cell detachment, lysis and granulation measured after 5 days by microscopic analysis; type: cell-based, Peritoneal macrophage; conditions: time 5 day
Method in brief: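 Scored within the Leishmania macrophage assay over 5 days: detachment, lysis and granulation judged semi-quantitatively by microscopy across at least 500 cells. CC50 derived from % reduction in normal cells versus untreated wells.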

[9] = Cytotoxicity against human MRC-5 SV2 cells assessed as reduction in cell growth measured after 3 days by resazurin dye based fluorometric analysis; conditions: time 3 day
[10] = system: UGT; assay: Metabolic stability of the compound in mouse liver microsomes S9 fraction assessed as UGT-mediated metabolism by measuring parent compound remaining at 5 uM measured after 60 mins in presence of UDPGA by UPLC-MS analysis; type: ADME, subcellular; conditions: read-out: Stabilty; method in brief: as §1
[11] = target: T1, CYP450; assay: Metabolic stability of the compound in human liver microsomes S9 fraction assessed as CYP450-mediated metabolism by measuring parent compound remaining at 5 uM measured after 60 mins in presence of NADPH by UPLC-MS analysis; type: ADME, subcellular; conditions: read-out: Stabilty; method in brief: as §2
[12] = system: Trypanosoma cruzi; assay: Antitrypanosomal activity against nifurtimox-sensitive Trypanosoma cruzi Tulahuen CL2 infected in human MRC-5 SV2 cells assessed as inhibition of parasite growth measured after 7 days by spectrophotometric analysis; type: functional, organism-based; conditions: Tulahuen CL2, MRC-5 SV2, 168 h
[13] = Cytotoxicity against Swiss Webster mouse 2D cardiomyocytes assessed as reduction in cell viability measured after 48 hrs by PrestoBlue assay; parameters: species or system Cardiac Muscle Cell; conditions: read-out: LC50
Method in brief: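 Mouse embryo heart cells as monolayer (2D) or 3D aggregates (25 × 10³ cells/well on 1% agarose). Uninfected cultures exposed 48 h to rising concentrations. Morphology checked by light microscopy; viability read by PrestoBlue; CC₅₀ determined.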

Nc1ncnc2c1c(-c1ccc(Cl)cc1)nn2[C@@H]1O[C@H](CO)[C@@H](O)[C@H]1O
remaining at 0.5 h, 5 µM [1]: 115% | remaining at 0.5 h, 5 µM [2]: 101% | survival at 696 h [3]: 83% | remaining at 0.5 h, 5 µM [4]: 103% | IC50 [5]: > 64 µM | IC50 [6]: 0.26 µM | selectivity ratio [7]: > 1900 | CC50 at 120 h [8]: > 64 µM | CC50 at 72 h [9]: > 64 µM | remaining at 1 h, 5 µM [10]: 115% | remaining at 1 h, 5 µM [11]: 101% | IC50 [12]: 0.32 µM | CC50 at 48 h [13]: 500 µM
